Test results reported in ChEMBL document CHEMBL5385869, “Novel 4-aminoquinolines: Synthesis, inhibition of the Mycobacterium tuberculosis enoyl-acyl carrier protein reductase, antitubercular activity, SAR, and preclinical evaluation” (Eur J Med Chem, 2023).
Activity calls are given as the source filed them. The calls are words filed in the database; no cut-off is given here.

What was measured:
[1] = molecular target: T1, Enoyl-[acyl-carrier-protein] reductase [NADH] (Mycobacterium tuberculosis, UniProt P9WGR1); experiment: Binding affinity to Mycobacterium tuberculosis InhA assessed as dissociation constant at 250 uM at 15 degreeC in presence of NADH by fluorescence spectroscopy
T1 sequence (P9WGR1 whole entry): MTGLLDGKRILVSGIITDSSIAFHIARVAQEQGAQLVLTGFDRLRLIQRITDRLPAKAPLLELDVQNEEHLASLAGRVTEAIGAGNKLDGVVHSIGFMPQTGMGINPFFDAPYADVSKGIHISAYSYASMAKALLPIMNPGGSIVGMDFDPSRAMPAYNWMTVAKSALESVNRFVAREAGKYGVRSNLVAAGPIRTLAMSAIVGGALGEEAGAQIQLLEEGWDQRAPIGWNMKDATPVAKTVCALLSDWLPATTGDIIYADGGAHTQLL
Procedure, shortened: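 Titration of pre-formed MtInhA:NADH complex (2 mL of 3 μM enzyme with 20 μM NADH), adding microliter aliquots of 250 μM ligand stock with dilution kept ≤1%. Intrinsic fluorescence read at 295 nm excitation, 310–500 nm emission. Temperatures 15, 20, 25 and 30 °C. KD is fitted to a hyperbolic isotherm. ΔH°, ΔS° and ΔG° come from van't Hoff analysis of KD across temperatures.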

[2] = Toxicity in CF-1 mouse assessed as reduction in body weight at 150 uM/kg, po administered daily for 14 days; assay type: organism-based; settings: in vivo, 336 h, time 14 day
Procedure, shortened: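 Mice were infected with M. tuberculosis H37Rv. From 7 days after infection, test and reference drugs were given daily by oral gavage for 14 days, with a vehicle-only group. Body weight was followed over the course of the experiment.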

[3] = test system: Mycobacterium tuberculosis; experiment: Antibacterial activity against Mycobacterium tuberculosis H37Rv ATCC 27294 infected in CF-1 mouse assessed as reversal of bacterial growth in spleen at 300 to 450 uM/kg, po administered daily for 14 days starting from 7 days post infection; assay type: functional, organism-based; settings: dose 300-450 µM/Kg, time 14.0 day
Procedure, shortened: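 Mice treated by gavage from 7 days post-infection for 14 days, daily, at 300 or 450 μM/kg. Lungs and spleen homogenized in saline and plated for CFU. Comparisons are against vehicle and early-control groups.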

Cc1cc(Nc2ccc(N3CCCCC3)cc2)c2cc(Br)ccc2n1
Kd [1]: 280 nM
Activity [2]: Non-Toxic
Activity [3]: inactive
